Assay outcomes deposited in PubChem BioAssay by several laboratories.
AI-2 QS mod: modulators of Vibrio harveyi AI-2 quorum sensing system | Vibrio harveyi JMH597 AI-2 luminescence/OD600 ratio, 9 h; stronger effect = lower value; strain lacks LuxN and CqsS sensors; 0 = neutral-control median | activity change, % at 7.5 µM | actives 0.4% (n = 300,000) | AID 2094; in the data active = activity change below about -75%, passing the limit was not always enough;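 also: luminescence divided by OD600 gain over 9 h not by final OD600 alone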
AHR act: activators of human aryl hydrocarbon receptor. P35869. AHR-responsive luciferase reporter cells, luminescence. activation, % at 5 µM. actives 2.5% (n = 320,000); in the data active = activation above about 47%;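 also: 0% = vehicle wells and 100% = reference agonist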
Target sequence (P35869 whole entry, looked up): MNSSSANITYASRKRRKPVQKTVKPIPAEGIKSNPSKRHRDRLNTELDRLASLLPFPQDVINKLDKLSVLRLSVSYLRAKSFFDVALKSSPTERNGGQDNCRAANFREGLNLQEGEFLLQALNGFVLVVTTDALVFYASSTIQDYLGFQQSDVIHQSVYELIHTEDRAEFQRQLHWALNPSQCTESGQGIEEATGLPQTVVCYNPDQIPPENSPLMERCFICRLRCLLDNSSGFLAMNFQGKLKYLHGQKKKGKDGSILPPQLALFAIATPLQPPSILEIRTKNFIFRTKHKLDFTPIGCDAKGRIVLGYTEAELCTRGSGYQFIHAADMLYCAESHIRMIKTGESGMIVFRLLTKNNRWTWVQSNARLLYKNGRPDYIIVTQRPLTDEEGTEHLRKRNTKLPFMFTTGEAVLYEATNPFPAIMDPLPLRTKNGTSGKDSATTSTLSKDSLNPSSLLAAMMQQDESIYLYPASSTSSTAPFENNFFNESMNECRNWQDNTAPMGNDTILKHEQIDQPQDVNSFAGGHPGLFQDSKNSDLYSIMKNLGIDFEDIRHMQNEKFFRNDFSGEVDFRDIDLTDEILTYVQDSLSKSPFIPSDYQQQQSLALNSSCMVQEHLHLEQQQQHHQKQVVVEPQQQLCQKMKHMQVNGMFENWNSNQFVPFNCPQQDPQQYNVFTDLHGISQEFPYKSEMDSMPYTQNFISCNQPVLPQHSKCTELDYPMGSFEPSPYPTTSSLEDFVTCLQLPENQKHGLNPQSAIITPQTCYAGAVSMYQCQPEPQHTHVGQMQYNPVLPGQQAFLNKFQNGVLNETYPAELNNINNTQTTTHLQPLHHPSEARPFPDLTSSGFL
MsrA act: activates bovine MsrA enzyme | purified bovine MsrA, absorbance read-out | actives 0.3% (n = 360,000) | activation, % at 10.6 µM; in the data active = activation above about 7.5%;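 also: 0% = vehicle and 100% = reference activator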
Tb MetRS inh: blocks T. brucei methionyl-tRNA synthetase activity; inhibition, % at 11.9 µM; purified T. brucei MetRS, ATP depletion, Kinase-Glo luminescence; actives 0.4% (n = 360,000); AID 624268;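 active = inhibition above a per-plate cutoff of the control wells' mean inhibition plus 3 SD, cut at about 5.5% in these data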;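 also: 0% = DMSO wells median and 100% = median of wells with control inhibitor compound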
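Measured by: Kinase-Glo luciferase luminescence reporting remaining unconsumed ATP. Material: purified T. brucei MetRS enzyme. Doses: 11.9 µM compound single dose, 0.9% DMSO. Medium: HEPES buffer containing pyrophosphatase, BSA, spermine, DTT. Times: 15 min preincubation, 2 h reaction, all 25 °C. Reagent: methionine, ATP and bulk E. coli tRNA.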
MsrA inhibitor: inhibitors of bovine MsrA | actives 0.75% (n = 360,000) | inhibition, % at 15.5 µM | purified bovine MsrA, absorbance read-out | AID 651718;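 also: 0% = vehicle wells with enzyme and 100% = reference inhibitor wells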
m5-HT2A agonist: mouse HTR2A agonism via beta-arrestin recruitment; P35363; CHO-K1 mHTR2A beta-arrestin complementation, luminescence; percent of 30 µM serotonin response; activation, % at 7.6 µM; actives 0.66% (n = 360,000);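 active = activation above a run cutoff, the mean activation of all tested compounds plus 3 SD, cut at about 14% in these data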;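 also: 0% = plate median of compound wells and 100% = 30 µM serotonin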
OPRM1 ag: counter-screen for mouse HTR2A agonists: human mu opioid receptor agonists. U2OS OPRM1 beta-arrestin PathHunter, luminescence; DMSO 0%, DAMGO 9.3 µM 100%. actives 5.3% (n = 2,300). activation, % at 9.3 µM. shares compounds with m5-HT2A agonist;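 active = mean activation above the mean of DMSO-only wells plus 3 SD, cut at about 0.5% in these data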
m5-HT2A ag conf: confirmation of mouse HTR2A serotonin receptor agonists. shares compounds with m5-HT2A agonist. CHO-K1 PathHunter beta-arrestin recruitment, luminescence; DMSO 0%, 30 µM serotonin 100%. activation, % at 7.6 µM. actives 19% (n = 2,300). AID 624381;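 active = mean activation across triplicates above the hit threshold derived in the original primary screen, cut at about 15% in these data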
TbMetRS confirm: Trypanosoma brucei MetRS inhibition confirmed; shares compounds with Tb MetRS inh; T. brucei MetRS enzyme, luminescence (ATP depletion); inhibition, % at 11.9 µM; actives 93% (n = 1,400); in the data active = inhibition above about 7%
Jurkat tox: Jurkat T cell cytotoxicity for MetRS hits | shares compounds with Tb MetRS inh | Jurkat cells viability, ATP luminescence | inhibition, % at 8.3 µM | actives 12% (n = 1,400) | AID 624413; in the data active = inhibition above about 15%;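 also: 0% = vehicle and 100% = reference inhibitor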
Tb MetRS inh FP: orthogonal test for Trypanosoma brucei MetRS inhibitors. shares compounds with Tb MetRS inh. actives 44% (n = 1,400). inhibition, % at 11.9 µM. purified T. brucei MetRS, fluorescence polarization; in the data active = inhibition above about 17%;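 also: 0% = vehicle wells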
MsrA conf: bovine MsrA inhibition, confirmed; shares compounds with MsrA inhibitor; inhibition, % at 15.5 µM; AID 651822; purified bovine MsrA, absorbance read-out; actives 41% (n = 2,300);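 also: coupled to thioredoxin reductase with NADPH and selenocystamine and DMSO as substrate; 0% = vehicle only and 100% = full effect of reference inhibitor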
Starred values were filed as active, the others as inactive; nt = no result shown. Sampled rows, rich in hits. Any-hit rate of the full collection: about 4.4%. Rule as the data show it, unless noted: active = inhibition above about 4.5%; inactive = the rest.

SMILES	AI-2 QS mod	AHR act	MsrA act	Tb MetRS inh	MsrA inhibitor	m5-HT2A agonist	m5-HT2A ag conf	others
O=C(NCCN1CCC2(CC1)C(=O)NCN2c1ccccc1)c1cccnc1Cl	nt	nt	nt	nt	-1	nt	nt
Cc1ccnc(-n2c(C)nc3ccccc3c2=O)c1	25	13	1	-1	0	1	nt
CC1OC(OC2C=C3CCC4C(CCC5(C)C(c6ccc(=O)oc6)CCC45O)C3(C)CC2)C(O)C(OC2OC(CO)C(O)C(O)C2O)C1O (centres undefined)	nt	nt	0	0	0	15*	1	OPRM1 ag=6.9*
O=c1[nH]c2ccccc2n1C1CCN(C(c2ccccc2OC(F)(F)F)c2nnnn2-c2ccc3c(c2)OCCO3)CC1 (centres undefined)	nt	nt	-2	0	1	15*	11
CN1CCC(c2c[nH]c3ccccc23)C1 (centres undefined)	19	34	-3	-1	1	4	nt
CCC(C)NC(=O)c1c(N)n(CCCOC)c2nc3ccccc3nc12 (centres undefined)	4	-4	0	5.7*	0	0	nt	TbMetRS confirm=5;Jurkat tox=4;Tb MetRS inh FP=0
O=C1NC(=O)N(Cc2cccs2)C(=O)/C1=C/c1ccc(N2CCOCC2)cc1	5	4	-8	-1	4.7*	2	nt	MsrA conf=3
Cc1ccsc1CNCCc1ccc(F)cc1	12	-1	-7	-1	-1	7	nt
CN1CCC(c2c[nH]c3ccc(O)cc23)CC1	nt	nt	-3	-1	1	50*	32*	OPRM1 ag=0
CCCCn1c(NS(=O)(=O)c2ccccc2)c(C(=O)OCC)c2nc3ccccc3nc21	22	1	-4	13*	1	-2	nt	TbMetRS confirm=4;Jurkat tox=10;Tb MetRS inh FP=-1
O=C1CN=C(c2ccccc2)c2cc(Br)ccc2N1Cc1cc(=O)n2ccccc2n1	4	5	-3	0	1	1	nt
CCCCOC(=O)c1ccccc1C(=O)OCc1ccccc1	nt	0	-12	-1	1	-5	nt
c1coc(CN2Cc3ccccc3-n3nncc3C2)c1	nt	nt	-12	-2	1	18*	-2	OPRM1 ag=-1
c1ccc(CN2Cc3ccccc3-n3nncc3C2)cc1	nt	nt	-3	0	1	-2	nt
NNC(=O)CN1C(=O)CN=C(c2ccccc2)c2cc(Br)ccc21	5	3	-3	22*	-1	1	nt	TbMetRS confirm=3;Jurkat tox=1;Tb MetRS inh FP=6
CSc1nc(N)c(N=Nc2ccc([As](=O)(O)O)cc2)c(=O)[nH]1	36	1	-6	0	82*	-3	nt	MsrA conf=86*
COc1ccc2c(c1)C1(C)CCN(C)CC(C1)C2O (centres undefined)	nt	nt	-11	0	0	10	nt
COc1ccc(CCNCc2sccc2C)cc1	19	-2	-3	0	-1	25*	9	OPRM1 ag=0
CCC(C)NC(=O)c1c(N)n(Cc2ccc3c(c2)OCO3)c2nc3ccccc3nc12 (centres undefined)	20	15	1	6.3*	0	5	nt	TbMetRS confirm=4;Jurkat tox=0;Tb MetRS inh FP=5
CCN(CC)C(=O)c1ccc(NC(=O)c2ccc(-c3nn(C)c(=O)c4ccccc34)cc2)cc1	16	0	-2	-1	2	0	nt
